Efflux pump mplx = blocks antifungal efflux pumps in multiplex yeast assay | S. cerevisiae Candida pump triplex, Nile Red efflux | inhibition, % at 10 µM | 330,000 compounds, 0.44% hits;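 active = plate passing quality check with inhibition over a set limit, or well fluorescence over plate mean plus 4 SD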;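 also: Nile Red retained in pooled yeast measured as flow cytometry median fluorescence; higher means more Nile Red kept so more efflux inhibition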
ARFGAP1 inhibitor = rat ARFGAP1 inhibition; inhibition, % at 16.5 µM; Q62848; 360,000 compounds, 0.26% hits; AID 651572; Arfgap1-stimulated ARF1 GTP hydrolysis, GDP FP detection;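 active = inhibition above a per-plate limit, mean inhibition of low control wells plus 3 SD, cut at about 25% in these data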
Target sequence (Q62848 1-136 limits assumed): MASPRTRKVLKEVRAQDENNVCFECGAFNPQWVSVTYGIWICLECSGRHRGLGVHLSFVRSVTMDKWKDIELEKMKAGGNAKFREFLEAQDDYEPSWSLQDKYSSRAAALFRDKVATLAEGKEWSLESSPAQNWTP
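material = rat Arfgap1 catalytic domain, aa 1-136 | also added = human ARF1(Δ1-17)-GTP substrate | compound dosing = one concentration, 16.5 µM, DMSO 1.26% | times = GTP hydrolysis reaction 2 h at 25 °C | measured by = FP, GDP Alexa 633 tracer displaced from anti-GDP antibody, 620/688 nm | evaluation = percent inhibition of Arfgap1-stimulated GTP hydrolysis | replication = single well per compound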
ASAP1 inh = blocks human ASAP1-stimulated Arf1 GTP hydrolysis; 360,000 compounds, 0.19% hits; GDP FP detection; inhibition, % at 16.5 µM; Q9ULH1; in the data active = inhibition above about 25%
Rtt109 HAT inh = blocks Candida albicans Rtt109/Vps75 acetyltransferase activity; 330,000 compounds, 0.16% hits; purified Rtt109/Vps75, ThioGlo CoA-SH fluorescence, 4 h; AID 540336; Q5AAJ8; inhibition, % at 34.9 µM;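 active = inhibition of at least 50% in every replicate; inconclusive = best replicate reaches 50% inhibition but some replicates fall short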
Target sequence (Q5AAJ8 whole entry, looked up): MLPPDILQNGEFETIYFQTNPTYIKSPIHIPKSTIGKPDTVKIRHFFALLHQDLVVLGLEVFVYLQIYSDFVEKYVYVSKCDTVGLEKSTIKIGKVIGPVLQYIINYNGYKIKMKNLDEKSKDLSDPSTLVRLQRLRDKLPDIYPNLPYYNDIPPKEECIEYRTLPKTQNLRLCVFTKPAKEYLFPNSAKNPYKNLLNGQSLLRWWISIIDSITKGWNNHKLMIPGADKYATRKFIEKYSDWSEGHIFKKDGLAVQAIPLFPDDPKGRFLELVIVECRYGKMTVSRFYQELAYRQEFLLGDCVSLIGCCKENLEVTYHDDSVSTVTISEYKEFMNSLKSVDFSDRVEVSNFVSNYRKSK
FGF22 binding = FGF22 (human) thermal shift binding; 340,000 compounds, 1.5% hits; recombinant FGF22 thermal shift, SYPRO orange fluorescence; percent of sucrose octasulfate shift, DMSO zero; Q9HCT0; activity (Tm shift, normalised), % at 9.99 µM; AID 651658;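 active = mean Tm shift, scaled 0 neutral to 100 positive control, at about 1.3% or above, every replicate too, limit read from the data; inconclusive = no clear call, values can overlap the other calls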
Each line names hits and unclear results; the compound was inactive in the other large screens. Shown are actives, neighbours in structure and some others; about 1.9% of the full set was active somewhere.

CCOC(=O)CSc1ccc(C(=O)N2CCN(C)CC2)cc1[N+](=O)[O-]	FGF22 binding 43
COc1ccc(C(=O)Nc2cc(C)on2)cc1[N+](=O)[O-]	FGF22 binding 43
C=CCn1c(C)cc(C2=NNC(=Nc3ccc(C)cc3)SC2)c1C	FGF22 binding 43
O=C(CNC(=O)c1ccc(Cl)cc1)OC1CCOC1=O (configuration not stated)	FGF22 binding 43
O=C(c1cccs1)C1CCCN(Cc2nc(Cc3ccccc3F)no2)C1 (configuration not stated)	FGF22 binding 42.9
Cc1[nH]c(C)c(S(=O)(=O)N2CCCCC2)c1C(=O)N1CCCC1	none
CCOC(=O)[C@]12CCC=C1N(Cc1ccco1)C(=O)[C@H](CC(=O)NCc1ccc(C)o1)C2	FGF22 binding 43.2 (no result: Efflux pump mplx, Rtt109 HAT inh)
COc1ccc(S(=O)(=O)N2CCN(Cc3c[nH]c4ccccc34)CC2)cc1	none (no result: FGF22 binding)
C[C@@H]1CN([C@H](C)CO)C(=O)c2cc(NC(=O)Nc3ccc(C(F)(F)F)cc3)ccc2O[C@H]1CN(C)Cc1ccc(C(=O)O)cc1	none (no result: Efflux pump mplx, ARFGAP1 inhibitor, ASAP1 inh, Rtt109 HAT inh)
COc1cccc(CNC(=O)c2cc3c(c(-c4cccc(-c5cccc(C#N)c5)c4)n2)[C@H](CCO)N([S@@](=O)C(C)(C)C)C3)c1	none (no result: Efflux pump mplx, ARFGAP1 inhibitor, ASAP1 inh, Rtt109 HAT inh)
c1ccc(-c2cc(-c3cc(-c4ccccc4)on3)no2)cc1	FGF22 binding 43 (no result: Efflux pump mplx, Rtt109 HAT inh)
COCCNC(=O)COc1ncnc2scc(-c3ccc(F)cc3)c12	FGF22 binding 43
O=C(Nc1ccc(O)c(-c2nc3ccccc3s2)c1)c1cc(=O)c2ccccc2o1	Rtt109 HAT inh 56 (no result: FGF22 binding)
CCCc1cc(=O)[nH]c(SCC(=O)Nc2ccc(OC)c(S(=O)(=O)N3CCCCC3)c2)n1	none
CN(C(=O)c1ccc(OC2CCN(S(=O)(=O)N(C)C)CC2)cc1)C1CCCCC1	none
CCOC(=O)C1(Cc2ccc(OC)cc2)CCN(C(=O)C2CCCO2)CC1 (configuration not stated)	none (no result: FGF22 binding)
CC(=NNC(=O)c1ccncc1)c1ccccc1O	none (no result: Efflux pump mplx)
CC(C)[C@H](NC(=O)c1ccccc1)C(=O)OCC(=O)NCC1CCCO1 (some centres not stated)	none
Cc1cc(C)c(-n2nnnc2SCC(=O)c2cccs2)c(C)c1	Rtt109 HAT inh 60.2
Cn1nnnc1SCC(=O)N(C1CCCCC1)C1CCS(=O)(=O)C1 (configuration not stated)	FGF22 binding 43.2
CC(=O)CC1c2cc(F)ccc2C=C(c2ccsc2)N1c1ccc(C#CC2(O)CCCCC2)cc1 (configuration not stated)	none (no result: Efflux pump mplx, Rtt109 HAT inh)
O=C1Nc2cc(C(=O)NCCCN3CCCC3)ccc2S/C1=C\c1ccccc1	Rtt109 HAT inh 73
COc1ccc(/C=C2/SC(=O)N(NS(=O)(=O)c3ccccc3)C2=S)cc1OC	Rtt109 HAT inh 78.9
COc1ccc(NC(=O)N(C)C[C@@H]2OCCCC[C@H](C)Oc3ccc(N(C)C)cc3C(=O)N([C@H](C)CO)C[C@@H]2C)cc1	none (no result: Efflux pump mplx, ARFGAP1 inhibitor, ASAP1 inh, Rtt109 HAT inh)
COc1ccc(-c2csc(Nc3ccc(S(=O)(=O)Nc4cc(C)on4)cc3)n2)cc1C	FGF22 binding 44
Cc1nc2cc(NC(=O)CCS(=O)(=O)c3ccccc3)ccc2s1	FGF22 binding 43.6
O=c1c2ccccc2c(C=NCc2ccccn2)c(O)n1-c1ccccc1	none
Cc1ccc(O)c(NC(=S)NC(=O)/C=C/c2ccccc2)c1	none
Oc1ccc(/C=N/Nc2cc(N3CCCC3)nc(N3CCCC3)n2)cc1	ARFGAP1 inhibitor 28.1 (no result: FGF22 binding)
COc1cc(/C=C/C(=O)Nc2ccc(OC)c(S(=O)(=O)N3CCOCC3)c2)ccc1OC(F)F	FGF22 binding 1.6
COCCCNC(=S)N1CCN(c2nc(C)nc3sc4c(c23)CCCC4)CC1	none
Cc1ccc(-n2c(O)c(C=NCc3ccccn3)c3ccccc3c2=O)cc1C	Rtt109 HAT inh 62
COC(=O)[C@@]1(Sc2ccc(C)cc2)CC(=O)N(c2ccc(Cl)cc2)[C@@H]1c1ccccc1	none (no result: Efflux pump mplx, Rtt109 HAT inh)
Cc1c(Cl)c(C(F)(F)F)nn1CC(=O)NCc1ccco1	FGF22 binding 42.9
COc1ccc(S(=O)(=O)N(C)CC(=O)NCCN2CCOCC2)cc1Cl	none
CCCNC(=O)C1CC(=O)N(c2ccc(OCc3ccc(Cl)cc3)cc2)C1 (configuration not stated)	none
COC(c1ccccc1)c1nnc(CCC(=O)NC2CCCCC2)o1 (configuration not stated)	none
COC(c1ccccc1)c1nnc(CCC(=O)N2CCCCCCC2)o1 (configuration not stated)	FGF22 binding 44
Nc1c2c(nc3ccc(Br)cc13)N(C1CCCCC1)CC2	Efflux pump mplx 2.4 (no result: ARFGAP1 inhibitor, ASAP1 inh, Rtt109 HAT inh, FGF22 binding)
COc1cc(NC(=S)N2CCCC(CO)C2)c(OC)cc1Cl (configuration not stated)	FGF22 binding 44
COc1ccc2[nH]c(C(=O)N/N=C/c3ccccc3OC)cc2c1	none

Screens from PubChem.
